Results taken from ChEMBL document CHEMBL4359830, “Discovery and structure-activity relationship of novel diphenylthiazole derivatives as BTK inhibitor with potent activity against B cell lymphoma cell lines” (Eur J Med Chem, 2019).

Columns and labels:
Ramos [1] = assay: Antiproliferative activity against human Ramos cells measured after 72 hrs by CCK-8 assay; format: functional, cell-based
Procedure, shortened: (§1)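 Ramos or Raji cells in RPMI-1640 with 10% FBS and 1% penicillin-streptomycin at 37 °C, 5% CO2. Seeded at 2000–3000 cells/well one day before compound addition. Exposure 72 h, then CCK-8 with absorbance at 450 nm. […] Single-point inhibition at 40 µM reported as mean ± standard deviation.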

[2] = molecular target: Tyrosine-protein kinase BTK (Homo sapiens, UniProt Q06187); assay: Inhibition of human recombinant full length N-terminal His tagged BTK expressed in baculovirus infected Sf9 cells using poly (Glu,Tyr) 4:1 as substrate measured after 60 mins in presence of ATP by ADP-Glo kinase assay
Sequence of Tyrosine-protein kinase BTK (Q06187 whole entry): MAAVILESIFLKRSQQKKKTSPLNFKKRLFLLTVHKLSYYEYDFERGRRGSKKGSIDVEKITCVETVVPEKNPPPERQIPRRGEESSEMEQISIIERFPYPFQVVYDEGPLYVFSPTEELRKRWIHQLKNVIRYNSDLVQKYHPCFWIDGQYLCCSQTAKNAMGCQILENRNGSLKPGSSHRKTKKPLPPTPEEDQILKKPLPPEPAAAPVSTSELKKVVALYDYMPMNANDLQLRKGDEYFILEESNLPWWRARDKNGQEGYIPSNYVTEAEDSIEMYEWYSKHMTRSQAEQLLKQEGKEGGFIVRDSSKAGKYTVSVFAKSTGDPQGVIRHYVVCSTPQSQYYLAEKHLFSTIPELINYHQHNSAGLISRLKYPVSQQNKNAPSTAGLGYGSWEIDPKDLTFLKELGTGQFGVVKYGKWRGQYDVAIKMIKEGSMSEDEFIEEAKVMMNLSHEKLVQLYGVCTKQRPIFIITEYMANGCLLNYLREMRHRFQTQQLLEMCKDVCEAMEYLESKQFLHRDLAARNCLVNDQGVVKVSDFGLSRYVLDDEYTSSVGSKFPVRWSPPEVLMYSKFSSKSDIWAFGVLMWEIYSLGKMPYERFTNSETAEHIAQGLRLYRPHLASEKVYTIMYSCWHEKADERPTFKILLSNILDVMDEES

Raji [3] = assay: Antiproliferative activity against human Raji cells at 40 uM measured after 72 hrs by CCK-8 assay relative to control; format: functional; settings: Homo sapiens, Raji, 72 h; procedure, shortened: as §1
Ramos [4] = assay: Antiproliferative activity against human Ramos cells at 40 uM measured after 72 hrs by CCK-8 assay relative to control; format: functional; settings: Homo sapiens, Ramos, 72 h; procedure, shortened: as §1
Raji [5] = assay: Antiproliferative activity against human Raji cells measured after 72 hrs by CCK-8 assay; format: functional, cell-based; procedure, shortened: as §1
Ramos [6] = assay: Potency index, ratio of ibrutinib IC50 to compound IC50 for antiproliferative activity against human Ramos cells; format: functional

| Compound | IC50 (Ramos [1]) | IC50 [2] | IC50 (Raji [5]) | inhibition at 40 µM (Raji [3]) | inhibition at 40 µM (Ramos [4]) | Ratio IC50 (Ramos [6]) |
| --- | --- | --- | --- | --- | --- | --- |
| CCOC(=O)c1sc(-c2cccc(NC(=O)c3ccc(C(F)(F)F)cc3)c2)nc1Nc1ccc(C(=O)N2CCOCC2)cc1 | – | – | – | 6.06% | 49.9% | – |
| CCOC(=O)c1sc(-c2cccc(NC(=O)c3ccccc3)c2)nc1Nc1ccc(N2CCN(C)CC2)cc1 | 24.8 µM | 37.1 µM | – | 42% | 77.1% | – |
| CCOC(=O)c1sc(-c2cccc(NC(=O)c3ccc(Cl)cc3)c2)nc1Nc1ccc(N2CCN(C)CC2)cc1 | – | – | – | 24.3% | 46.9% | – |
| CN1CCN(c2ccc(Nc3nc(-c4cccc(NC(=O)c5ccco5)c4)sc3C(N)=O)cc2)CC1 | 19.7 µM | 0.073 µM | 37.4 µM | 84.3% | 96.7% | – |
| CCOC(=O)c1sc(-c2cccc(NC(=O)c3ccc(C(C)(C)C)cc3)c2)nc1Nc1ccc(C(=O)N2CCOCC2)cc1 | 25.2 µM | – | – | 13.2% | 82.6% | – |
| CN1CCN(c2ccc(Nc3nc(-c4cccc(NC(=O)c5cccc(F)c5)c4)sc3C(N)=O)cc2)CC1 | – | – | – | 2.78% | 16.2% | – |
| CCOC(=O)c1sc(-c2cccc(NC(=O)c3ccc(C(F)(F)F)cc3)c2)nc1Nc1ccc(N2CCN(C)CC2)cc1 | – | – | – | 33% | 18.4% | – |
| CCOC(=O)c1sc(-c2cccc(NC(=O)c3ccc(F)cc3)c2)nc1Nc1ccc(N2CCOCC2)cc1 | – | – | – | 25.8% | 3.96% | – |
| CCOC(=O)c1sc(-c2cccc(NC(=O)c3ccc(C(C)(C)C)cc3)c2)nc1Nc1ccc(N2CCN(C)CC2)cc1 | – | – | – | 4.22% | 21.2% | – |
| CN1CCN(c2ccc(Nc3nc(-c4cccc(NC(=O)c5ccc(C(C)(C)C)cc5)c4)sc3C(N)=O)cc2)CC1 | 8.6 µM | 5.25 µM | – | 12.1% | 80.1% | – |
| CN1CCN(c2ccc(Nc3nc(-c4cccc(NC(=O)c5ccccc5)c4)sc3C(=O)O)cc2)CC1 | – | – | – | 11.9% | 26.3% | – |
| CCOC(=O)c1sc(-c2cccc(NC(=O)[C@H]3CC[C@H](C)CC3)c2)nc1Nc1ccc(N2CCN(C)CC2)cc1 | – | – | – | 26.1% | 19.9% | – |
| CN1CCN(c2ccc(Nc3nc(-c4cccc(NC(=O)c5ccc(Cl)cc5)c4)sc3C(N)=O)cc2)CC1 | 1.36 µM | 0.614 µM | 5.7 µM | 92.6% | 99% | 10 |
| CCOC(=O)c1sc(-c2cccc(NC(=O)c3ccc(C#N)cc3)c2)nc1Nc1ccc(N2CCN(C)CC2)cc1 | 4.28 µM | 5.17 µM | 14 µM | 79.1% | 97.5% | – |
| CCOC(=O)c1sc(-c2cccc(NC(=O)c3ccc(C(C)(C)C)cc3)c2)nc1Nc1ccc(N2CCOCC2)cc1 | – | – | – | 6.21% | 14% | – |
| CN1CCN(c2ccc(Nc3nc(-c4cccc(NC(=O)c5ccccc5F)c4)sc3C(=O)O)cc2)CC1 | 6.3 µM | 21.9 µM | 13.9 µM | 86.8% | 93.3% | – |
| CCOC(=O)c1sc(-c2cccc(NC(=O)c3ccc(F)cc3)c2)nc1Nc1ccc(N2CCN(C)CC2)cc1 | – | – | – | 16.8% | 3.53% | – |
| CCOC(=O)c1sc(-c2cccc(NC(=O)c3ccc(F)cc3)c2)nc1Nc1ccc(C(=O)N2CCOCC2)cc1 | – | – | – | 37.3% | 31.1% | – |
| CCOC(=O)c1sc(-c2cccc(NC(=O)c3ccc(C(F)(F)F)cn3)c2)nc1Nc1ccc(N2CCN(C)CC2)cc1 | – | – | – | 20.8% | 19% | – |
| CC(C)(C)c1ccc(C(=O)Nc2cccc(-c3nc(Nc4ccc(C(=O)N5CCOCC5)cc4)c(C(N)=O)s3)c2)cc1 | 28.4 µM | 0.333 µM | – | 33.4% | 85.2% | – |

Further lines, with some results ahead:

| IC50 (Ramos [1]) | IC50 [2] | IC50 (Raji [5]) | Compound | inhibition at 40 µM (Raji [3]) | inhibition at 40 µM (Ramos [4]) | Ratio IC50 (Ramos [6]) |
| --- | --- | --- | --- | --- | --- | --- |
| 4.37 µM | 5.32 µM | 5.74 µM | CC(C)(C)c1ccc(C(=O)Nc2cccc(-c3nc(Nc4ccc(N5CCOCC5)cc4)c(C(=O)O)s3)c2)cc1 | 93.8% | 94.3% | – |
| 14 µM | 27.8 µM | 35.1 µM | CN1CCN(c2ccc(Nc3nc(-c4cccc(NC(=O)c5cccc(F)c5)c4)sc3C(=O)O)cc2)CC1 | 76.3% | 82.7% | – |
| – | 4.2 µM | – | CCOC(=O)c1sc(-c2cccc(NC(=O)c3ccc(N(C)C)cc3)c2)nc1Nc1ccc(N2CCOCC2)cc1 | 7.96% | 12.3% | – |
| 13 µM | 0.733 µM | 35.4 µM | NC(=O)c1sc(-c2cccc(NC(=O)c3ccc(F)cc3)c2)nc1Nc1ccc(C(=O)N2CCOCC2)cc1 | 82.5% | 91.5% | – |
| 23.3 µM | 0.134 µM | 7.02 µM | CN1CCN(c2ccc(Nc3nc(-c4cccc(NC(=O)c5ccc(Cl)cc5)c4)sc3C(=O)O)cc2)CC1 | 90.9% | 71.6% | – |
| – | 2.23 µM | – | CC(C)(C)c1ccc(C(=O)Nc2cccc(-c3nc(Nc4ccc(N5CCOCC5)cc4)c(C(N)=O)s3)c2)cc1 | 4.42% | 5.57% | – |
| 1.76 µM | 0.159 µM | 6.36 µM | CN1CCN(c2ccc(Nc3nc(-c4cccc(NC(=O)c5ccccc5)c4)sc3C(N)=O)cc2)CC1 | 91.3% | 98.1% | – |
| 24.5 µM | 21 µM | – | CN(C)c1ccc(C(=O)Nc2cccc(-c3nc(Nc4ccc(N5CCOCC5)cc4)c(C(=O)O)s3)c2)cc1 | 24.4% | 74.4% | – |
| – | 62.8 µM | – | CC(C)NC(=O)c1sc(-c2cccc(NC(=O)c3ccc(C(C)(C)C)cc3)c2)nc1Nc1ccc(N2CCOCC2)cc1 | 6.39% | 27.9% | – |
| 19.8 µM | 0.637 µM | 24.5 µM | CN1CCN(c2ccc(Nc3nc(-c4cccc(NC(=O)c5ccc(C(F)(F)F)cn5)c4)sc3C(N)=O)cc2)CC1 | 84.6% | 96.6% | – |
| 12.8 µM | 19.2 µM | 21.2 µM | CCOC(=O)c1sc(-c2cccc(NC(=O)c3cccc(F)c3)c2)nc1Nc1ccc(N2CCN(C)CC2)cc1 | 82.8% | 85.2% | – |
| 34.1 µM | 8.53 µM | 8.96 µM | CNC(=O)c1sc(-c2cccc(NC(=O)c3ccc(C(C)(C)C)cc3)c2)nc1Nc1ccc(N2CCOCC2)cc1 | 94% | 65.8% | – |
| – | 6.75 µM | – | NC(=O)c1sc(-c2cccc(NC(=O)c3ccc(C(F)(F)F)cc3)c2)nc1Nc1ccc(N2CCOCC2)cc1 | 7.48% | 25.2% | – |
| 1.42 µM | 0.862 µM | 2.82 µM | CN1CCN(c2ccc(Nc3nc(-c4cccc(NC(=O)c5ccc(F)cc5)c4)sc3C(N)=O)cc2)CC1 | 95.3% | 95.9% | 10 |
| 1.58 µM | 0.206 µM | 3.21 µM | CN1CCN(c2ccc(Nc3nc(-c4cccc(NC(=O)c5ccc(C(F)(F)F)cc5)c4)sc3C(N)=O)cc2)CC1 | 91.8% | 97.8% | – |
| – | 0.105 µM | – | CN1CCN(c2ccc(Nc3nc(-c4cccc(NC(=O)[C@H]5CC[C@H](C)CC5)c4)sc3C(N)=O)cc2)CC1 | 22.4% | 55% | – |
| – | 0.258 µM | – | NC(=O)c1sc(-c2cccc(NC(=O)c3ccc(F)cc3)c2)nc1Nc1ccc(N2CCOCC2)cc1 | 9.92% | 3.53% | – |
| 1.36 µM | 2.67 µM | 3.27 µM | CN1CCN(c2ccc(Nc3nc(-c4cccc(NC(=O)c5ccccc5F)c4)sc3C(N)=O)cc2)CC1 | 97.3% | 95.5% | 10 |
| 29.2 µM | – | – | CCOC(=O)c1sc(-c2cccc(NC(=O)c3ccc(F)c(Cl)c3)c2)nc1Nc1ccc(N2CCN(C)CC2)cc1 | 20.7% | 72.5% | – |
| – | 2.42 µM | – | CCOC(=O)c1sc(-c2cccc(NC(=O)c3ccc(C(F)(F)F)cc3)c2)nc1Nc1ccc(N2CCOCC2)cc1 | 5.44% | 21.8% | – |
| 29.8 µM | 0.617 µM | 75.3 µM | NC(=O)c1sc(-c2cccc(NC(=O)c3ccc(C(F)(F)F)cc3)c2)nc1Nc1ccc(C(=O)N2CCOCC2)cc1 | 43.8% | 83.8% | – |
| 5.6 µM | – | 8.74 µM | CN1CCN(c2ccc(Nc3nc(-c4cccc(NC(=O)c5ccc(F)c(Cl)c5)c4)sc3C(=O)O)cc2)CC1 | 87.9% | 98.6% | – |
| – | 0.161 µM | 15.1 µM | CCOC(=O)c1sc(-c2cccc(NC(=O)c3ccco3)c2)nc1Nc1ccc(N2CCN(C)CC2)cc1 | 87.6% | 50.2% | – |
| 2 µM | 2.1 µM | 9.27 µM | CCOC(=O)c1sc(-c2cccc(NC(=O)c3ccccc3F)c2)nc1Nc1ccc(N2CCN(C)CC2)cc1 | 89.8% | 96.3% | – |
| 29.5 µM | 38.1 µM | – | O=C(Nc1cccc(-c2nc(Nc3ccc(N4CCOCC4)cc3)c(C(=O)O)s2)c1)c1ccc(C(F)(F)F)cc1 | 18.8% | 77.4% | – |
